Experiments:
Cannabinoid receptor 1 [1] = target: T1, Cannabinoid receptor 1 (Homo sapiens, UniProt P21554); test: Agonist activity at human CB1 receptor; assay type: functional
Cannabinoid receptor 1 [2] = target: T1, Cannabinoid receptor 1; test: Agonist activity at human CB1 receptor relative to control; assay type: functional
Cannabinoid receptor 2 [3] = target: T2, Cannabinoid receptor 2 (Homo sapiens, UniProt P34972); test: Agonist activity at human CB2 receptor expressed in SF9 cells assessed as inhibition of CP-55940-stimulated GTP binding
How it was run: (§1)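 Sf9 membranes co-expressing hCB1 or hCB2 with Gαi3 (Bmax 1.7 pmol/ml). Europium-GTP (10 nM) binding in 50 mM Hepes, 0.1% BSA, 10 mM MgCl2, 150 mM NaCl, GDP, 0.0005% saponin, 1% DMSO. Compound tested from 0.01 nM upward. Incubated 45 min at room temperature, then filtered and washed; fluorescence read at 615 nm. 3 micromolar CP55940 defines 100% efficacy.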

Cannabinoid receptor 1 [4] = target: T1, Cannabinoid receptor 1; test: Agonist activity at human CB1 receptor expressed in SF9 cells assessed as inhibition of CP-55940-stimulated GTP binding; how it was run: as §1
Cannabinoid receptor 2 [5] = target: T2, Cannabinoid receptor 2; test: Agonist activity at human CB2 receptor expressed in SF9 cells assessed as inhibition of CP-55940-stimulated GTP binding relative to control
How it was run: (§2)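 Sf9 insect-cell membranes co-expressing hCB1 or hCB2 with Gαi3 (Bmax 1.7 pmol/ml). Compound added in 50 mM Hepes/0.1% BSA to buffer with 10 mM MgCl2, 150 mM NaCl, GDP, 10 nM GTP-Europium and 0.0005% saponin. Final DMSO was 1%. Incubated 45 min at room temperature, then filtered, washed and read by fluorescence at 615 nm. 3 µM CP55940 set 100% efficacy. Logistic fit, n = 2–20.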

Cannabinoid receptor 1 [6] = target: T1, Cannabinoid receptor 1; test: Agonist activity at human CB1 receptor expressed in SF9 cells assessed as inhibition of CP-55940-stimulated GTP binding relative to control; how it was run: as §2
Cannabinoid receptor 2 [7] = target: T2, Cannabinoid receptor 2; test: Agonist activity at human CB2 receptor expressed in CHO cells assessed as suppression of forskolin-stimulated cAMP accumulation; assay type: functional, cell-based
How it was run: (§3)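 Forskolin-induced cAMP measured in CHO cells expressing human CB1 or CB2. EC50 from a logistic fit of the concentration–response curve. Emax taken as the maximum of the dose–response. Means of n = 2–20 independent measurements.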

Cannabinoid receptor 1 [8] = target: T1, Cannabinoid receptor 1; test: Agonist activity at human CB1 expressed in CHO cells receptor assessed as suppression of forskolin-stimulated cAMP accumulation relative to control; assay type: functional, cell-based
How it was run: (§4)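 CHO cells expressing human CB1 or CB2. Read-out was suppression of forskolin-induced cAMP production in whole cells. Emax was taken as the maximum of the dose–response curve. Values are means of n = 2–20 independent measurements, derived by logistic fit.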

Cannabinoid receptor 2 [9] = target: T2, Cannabinoid receptor 2; test: Agonist activity at human CB2 receptor expressed in CHO cells assessed as suppression of forskolin-stimulated cAMP accumulation relative to control; assay type: functional, cell-based; how it was run: as §4
Cannabinoid receptor 1 [10] = target: T1, Cannabinoid receptor 1; test: Agonist activity at human CB1 receptor expressed in CHO cells assessed as suppression of forskolin-stimulated cAMP accumulation; assay type: functional, cell-based; how it was run: as §3
Cannabinoid receptor 2 [11] = target: T2, Cannabinoid receptor 2; test: Agonist activity at human CB2 receptor; assay type: functional
Cannabinoid receptor 2 [12] = target: T2, Cannabinoid receptor 2; test: Agonist activity at human CB2 receptor relative to control; assay type: functional
[13] = Clearance in Sprague-Dawley rat at 0.5 mg/kg, iv; assay type: ADME, organism-based; parameters: dose 0.5 mg/kg, route intravenous; conditions: in vivo
How it was run: (§5)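 Single intravenous dose of 0.5 mg/kg given as a solution in DMSO to Sprague–Dawley rats; n = 2 animals.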

Rattus norvegicus = test: Tmax in Sprague-Dawley rat at 10 mg/kg, po; assay type: ADME, organism-based; parameters: dose 10 mg/kg, route oral; conditions: in vivo
How it was run: (§6)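 Oral dose of 10 mg/kg in a 2% HPMC, 1% Tween 80 vehicle given to Sprague–Dawley rats; n = 3 animals.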

[14] = Protein binding in human plasma; assay type: ADME, cell-free; conditions: read-out: PPB (converted)
[15] = Intrinsic clearance in rat liver microsomes; assay type: ADME, Microsome
[16] = Protein binding in rat plasma; assay type: ADME, cell-free; conditions: read-out: PPB (converted)
[17] = Half life in Sprague-Dawley rat at 0.5 mg/kg, iv; assay type: ADME, organism-based; parameters: dose 0.5 mg/kg, route intravenous; conditions: in vivo; how it was run: as §5
[18] = Intrinsic clearance in human liver microsomes; assay type: ADME, Microsome
[19] = Oral bioavailability in Sprague-Dawley rat at 10 mg/kg; assay type: ADME, organism-based; conditions: in vivo; how it was run: as §6
[20] = Volume of distribution at steady state in Sprague-Dawley rat at 0.5 mg/kg, iv; assay type: ADME, organism-based; parameters: dose 0.5 mg/kg, route intravenous; conditions: in vivo, read-out: Vdss; how it was run: as §5
[21] = AUC (0 to infinity) in Sprague-Dawley rat at 10 mg/kg, po; assay type: ADME, organism-based; parameters: time infinity, dose 10 mg/kg, route oral; conditions: plasma; how it was run: as §6
[22] = Cmax in Sprague-Dawley rat at 10 mg/kg, po; assay type: ADME, organism-based; parameters: dose 10 mg/kg, route oral; conditions: in vivo; how it was run: as §6

T2 sequence (P34972 whole entry): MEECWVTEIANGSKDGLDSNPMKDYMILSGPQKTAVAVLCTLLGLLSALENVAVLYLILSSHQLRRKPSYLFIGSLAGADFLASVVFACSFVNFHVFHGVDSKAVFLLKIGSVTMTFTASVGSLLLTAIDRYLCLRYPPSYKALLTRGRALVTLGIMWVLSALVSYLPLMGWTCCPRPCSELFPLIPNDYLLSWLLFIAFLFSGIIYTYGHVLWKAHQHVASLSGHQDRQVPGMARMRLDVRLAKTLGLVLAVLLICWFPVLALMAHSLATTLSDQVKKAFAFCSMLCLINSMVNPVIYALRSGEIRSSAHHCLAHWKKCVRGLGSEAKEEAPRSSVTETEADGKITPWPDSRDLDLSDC
T1 sequence (P21554 whole entry): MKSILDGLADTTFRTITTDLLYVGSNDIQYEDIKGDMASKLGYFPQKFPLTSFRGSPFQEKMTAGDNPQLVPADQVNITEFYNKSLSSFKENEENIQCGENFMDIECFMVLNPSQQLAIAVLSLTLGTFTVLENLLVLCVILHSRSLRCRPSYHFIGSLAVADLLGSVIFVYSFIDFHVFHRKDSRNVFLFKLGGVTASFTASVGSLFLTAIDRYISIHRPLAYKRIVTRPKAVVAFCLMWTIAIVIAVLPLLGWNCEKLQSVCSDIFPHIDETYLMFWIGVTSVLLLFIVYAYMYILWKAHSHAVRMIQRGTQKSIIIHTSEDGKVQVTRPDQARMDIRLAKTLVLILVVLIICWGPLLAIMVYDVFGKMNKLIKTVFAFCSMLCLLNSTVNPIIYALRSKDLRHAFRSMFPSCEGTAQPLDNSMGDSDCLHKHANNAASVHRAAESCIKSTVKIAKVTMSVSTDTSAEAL

SMILES	EC50 (Cannabinoid receptor 2 [3]) [nM]	EC50 (Cannabinoid receptor 1 [4]) [nM]	Emax (Cannabinoid receptor 2 [5]) [%]	Emax (Cannabinoid receptor 1 [6]) [%]	EC50 (Cannabinoid receptor 2 [7]) [nM]	Emax (Cannabinoid receptor 1 [8]) [%]	Emax (Cannabinoid receptor 2 [9]) [%]	EC50 (Cannabinoid receptor 1 [10]) [nM]	other results
CCn1c2ccccc2c2cc(NC(=O)CCc3nc(-c4ccccc4F)no3)ccc21									EC50 (Cannabinoid receptor 1 [1]): > 2000 nM; Emax (Cannabinoid receptor 1 [2]): 2%
Cc1cc(NC(=O)C(C)(C)S(=O)(=O)c2ccc(Cl)cc2)no1	3860	> 10000	19	1					
CC(C)(C(=O)Nc1ccc(C(F)(F)F)cc1)S(=O)(=O)c1ccc(Cl)cc1	115	> 10000	77	14	57	19	93	> 1000	
Cc1cnc(NC(=O)C(C)(C)S(=O)(=O)c2ccc(Cl)cc2)s1	> 10000	> 10000	4	7					
O=C(Nc1cnc2ccccc2c1)C1(S(=O)(=O)c2ccccc2)CC1									EC50 (Cannabinoid receptor 2 [11]): 4 nM; EC50 (Cannabinoid receptor 1 [1]): > 10000 nM; Emax (Cannabinoid receptor 1 [2]): 6%; Emax (Cannabinoid receptor 2 [12]): 31%
CC(C)(C(=O)Nc1cccc(C(F)(F)F)c1)S(=O)(=O)c1ccc(Cl)cc1	170	> 10000	89	15	35	21	93	> 1000	
CC(C)(C(=O)Nc1cnc2ccccc2c1)S(=O)(=O)c1ccc(Cl)cc1	57	1680	90	47	13	47	93	> 1000	
COc1ccc(S(=O)(=O)C(C)(C)C(=O)Nc2cnc3ccccc3c2)c(Cl)c1	148	> 10000	91	12					
CC(C)(C(=O)Nc1ccc(Cl)cc1C#N)S(=O)(=O)c1ccc(Cl)cc1	> 10000	> 10000	14	0					
Cc1ccc(-c2cncc(NC(=O)C(C)(C)S(=O)(=O)c3ccc(Cl)cc3)c2)s1	9	322	102	80	5	106	99	331	
CC(C)(C(=O)NCc1ccccc1)S(=O)(=O)c1ccc(Cl)cc1	> 10000	> 10000	0	7					
CC(C)(C(=O)Nc1cnc2ccccc2c1)S(=O)(=O)c1ccc(F)cc1Cl	104	> 10000	108	7					
CC(C)(C(=O)Nc1ccc(Cl)c(Br)c1)S(=O)(=O)c1ccc(Cl)cc1	86	> 10000	77	7					
CC1(c2nnc(NC(=O)C(C)(C)S(=O)(=O)c3ccc(Cl)cc3)s2)CCOC1 (stereo unspecified)	216	> 10000	99	10					
CC(C)(C(=O)Nc1cnc2ccccc2c1)S(=O)(=O)c1ccc(C(F)(F)F)cc1Cl	19	1570	94	71	73	41	94	> 2000	
CC(C)(C)c1cc(NC(=O)C(C)(C)S(=O)(=O)c2ccc(Cl)cc2)no1	29	1920	99	57	11	23	85	> 2000	
CC(C)(C(=O)Nc1ccc(Cl)c(C(F)(F)F)c1)S(=O)(=O)c1ccc(Cl)cc1	20	700000	102	22	5	39	96	> 2000	clearance [13]: 9 mL/min/kg; Tmax (Rattus norvegicus): 1.7%; fraction unbound [14]: 0.002; microsomal CLint [15]: 14 µL/min/mg; fraction unbound [16]: 0.003; half-life [17]: 14 h; microsomal CLint [18]: 14 µL/min/mg; bioavailability [19]: 52%; Vd [20]: 9.3 L/kg; AUC(0-inf) [21]: 9680 ng·h/mL; Cmax [22]: 560 ng/mL
CC(C)(C(=O)Nc1ccc(Cl)cc1OC(F)(F)F)S(=O)(=O)c1ccc(Cl)cc1	1620	> 10000	44	2					
CC(C)(C(=O)Nc1ccc(Cl)c(-c2ccco2)c1)S(=O)(=O)c1ccc(Cl)cc1	4	96	101	82	5	98	101	230	
Cn1nc(C(C)(C)C)cc1NC(=O)C(C)(C)S(=O)(=O)c1ccc(Cl)cc1	26	223000	104	37	25	12	92	> 2000	clearance [13]: 20 mL/min/kg; Tmax (Rattus norvegicus): 0.67%; fraction unbound [14]: 0.064; microsomal CLint [15]: 20 µL/min/mg; fraction unbound [16]: 0.06; half-life [17]: 1.9 h; microsomal CLint [18]: 14 µL/min/mg; bioavailability [19]: 43%; Vd [20]: 2 L/kg; AUC(0-inf) [21]: 3570 ng·h/mL; Cmax [22]: 971 ng/mL
Cc1ccccc1-c1nnc(NC(=O)C(C)(C)S(=O)(=O)c2ccc(Cl)cc2)s1	189	1650	81	48					
CCn1c2ccccc2c2cc(NC(=O)C3(S(=O)(=O)c4ccccc4)CC3)ccc21									EC50 (Cannabinoid receptor 2 [11]): 8 nM; EC50 (Cannabinoid receptor 1 [1]): 390 nM; Emax (Cannabinoid receptor 1 [2]): 40%; Emax (Cannabinoid receptor 2 [12]): 95%
CC(C)(C(=O)Nc1cnc2ccccc2c1)S(=O)(=O)c1ccc(F)cc1	109	2780	102	22	33	19	97	> 2000	
CC(C)(C(=O)NCc1ccc(F)c(Cl)c1)S(=O)(=O)c1ccc(Cl)cc1	1300	> 10000	76	2					
